{"source": "ChEMBL document CHEMBL1125109", "about": "“High potency dipeptide sweeteners. 1. L-aspartyl-D-phenylglycine esters” (J Med Chem, 1990)"}
{"assay": "Sweetness potency relative to 5-10% of sucrose", "format": "functional", "how_it_was_run": "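Human taste panel: five to ten expert male panelists tasted and spat 10 mL of sweetener solution, rating sweetness potency and quality against five sucrose standards (0.04 M/1.4% to 0.35 M/12.0%). Test solution generally equivalent to 5–10% sucrose. Potency = equi-sweet sucrose concentration divided by actual sweetener concentration; mean ± 95% confidence limit. Acute oral rat toxicity tested first.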"}
{"molecule": "COC(=O)C(NC(=O)[C@@H](N)CC(=O)O)C(=O)O[C@@H]1C(C)(C)C2CC[C@]1(C)C2", "note": "(stereo partly specified)", "Potency": 50000}
{"molecule": "CC1(C)CCC(C)(C)C1OC(=O)[C@H](NC(=O)[C@@H](N)CC(=O)O)c1ccccc1", "Potency": 190}
{"molecule": "CC1(C)C2CC[C@](C)(C2)[C@@H]1OC(=O)[C@H](NC(=O)[C@@H](N)CC(=O)O)c1ccccc1", "note": "(stereo in doubt; 29)", "Potency": 1200}
{"molecule": "N[C@@H](CC(=O)O)C(=O)N[C@@H](C(=O)OC1CC2CCC1C2)c1ccccc1", "note": "(stereo in doubt; 26)", "Potency": 20}
{"molecule": "CC1(C)C2CCC1(C)C(OC(=O)[C@H](NC(=O)[C@@H](N)CC(=O)O)c1ccccc1)C2", "note": "(stereo partly specified)", "Potency": 0}
{"molecule": "CC12CC(O)C(C1)C(C)(C)C2OC(=O)[C@H](NC(=O)[C@@H](N)CC(=O)O)c1ccccc1", "note": "(stereo partly specified)", "Potency": 100}
{"molecule": "CC1(OC(=O)[C@H](NC(=O)[C@@H](N)CC(=O)O)c2ccccc2)CC2CCC1C2", "note": "(stereo partly specified)", "Potency": 40}
{"molecule": "CC(OC(=O)[C@H](NC(=O)[C@@H](N)CC(=O)O)c1ccccc1)C(C)(C)C", "note": "(stereo partly specified)", "Potency": 30}
{"molecule": "CC12CCC(O1)C(C)(C)C2COC(=O)[C@H](NC(=O)[C@@H](N)CC(=O)O)c1ccccc1", "note": "(stereo partly specified)", "Potency": 0}
{"molecule": "N[C@@H](CC(=O)O)C(=O)N[C@@H](C(=O)OC1CC2CCC1C2)c1ccccc1", "note": "(stereo in doubt; 28)", "Potency": 180}
{"molecule": "CC12CCC(C1)C(C)(C)C2OC(=O)[C@H](NC(=O)[C@@H](N)CC(=O)O)c1ccc(O)cc1", "note": "(stereo partly specified)", "Potency": 420}
{"molecule": "CC12CCC(C1)C(C)(C)C2OC(=O)[C@H](NC(=O)[C@@H](N)CC(=O)O)c1ccccc1F", "note": "(stereo partly specified)", "Potency": 720}
{"molecule": "N[C@@H](CC(=O)O)C(=O)N[C@@H](C(=O)OC1C2CC3COC1C3C2)c1ccccc1", "note": "(stereo partly specified)", "Potency": 80}
{"molecule": "CC1(C)SC(C)(C)C1OC(=O)[C@H](NC(=O)[C@@H](N)CC(=O)O)c1ccccc1", "Potency": 300}
{"molecule": "CC1CCCC(C)C1OC(=O)[C@H](NC(=O)[C@@H](N)CC(=O)O)c1ccccc1", "note": "(stereo partly specified)", "Potency": 210}
{"molecule": "CC1CCC(C)C1OC(=O)[C@H](NC(=O)[C@@H](N)CC(=O)O)c1ccccc1", "note": "(stereo partly specified)", "Potency": 380}
